Source: ChEMBL document CHEMBL5032510, “Identification of Novel Fused Heteroaromatics-Based MALT1 Inhibitors by High-Throughput Screening to Treat B Cell Lymphoma” (J Med Chem, 2021)

Legend:
[1] = Induction of apoptosis in human HBL1 cells assessed as early apoptotic cells at 10 uM measured after 24 hrs by Annexin V-FITC/ Propidium iodide staining based flow cytometry (reference value: 4.85%); type: functional
[2] = Induction of apoptosis in human HBL1 cells assessed as dead cells at 2 uM measured after 24 hrs by Annexin V-FITC/ Propidium iodide staining based flow cytometry (reference value: 2.32%); type: functional
TMD8 [3] = assay: Induction of apoptosis in human TMD8 cells assessed as increase in cleaved caspase 3 level measured after 12 hrs by Western blot analysis; type: functional, cell-based
Method in brief: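 HBL1, TMD8 or OCI-LY1 cells were exposed to DMSO or compound for 12 h. Cleaved PARP and caspase-3 were probed by western blot with HRP-conjugated secondary antibodies and chemiluminescent detection. Each lane held 20−75 μg total protein.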

TMD8 [4] = assay: Antitumor activity against human TMD8 cells xenografted in NCG mouse assessed as tumor growth inhibition at 30 mg/kg/day, ip measured every 2 days for 13 days by caliper method relative to control; type: functional; conditions: 312 h, time 13 day, read-out: TGI

Compound: COc1ccc(OC)c(NC(=O)c2sc(=S)n(-c3ccc(C(F)(F)F)cc3)c2NC(=O)CCl)c1
- Activity [1]: 57.8%
- Activity [2]: 1.94%
- Activity (TMD8 [3]): Dose-Dependent Effect
- inhibition in vivo at 30 mg/kg/day (TMD8 [4]): 31%
